S100A4 MyoIIA: S100A4-myosin IIA interaction inhibition. P26447. S100A4/TAMRA-MyoIIA peptide fluorescence polarization. inhibition, % at 10.7 µM. 0.14% of 360,000 active. AID 652163;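 active = mean inhibition of at least 70% across replicates, with every replicate also reaching that level; inconclusive = mean inhibition reaches 70% but some replicates fall short; inactive = mean inhibition below 70%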
Target sequence (P26447 whole entry, looked up): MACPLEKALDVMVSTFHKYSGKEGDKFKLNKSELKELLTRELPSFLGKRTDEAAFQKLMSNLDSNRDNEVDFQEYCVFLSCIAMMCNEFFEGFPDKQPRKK
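assay system = human S100A4 monomer with TAMRA-labelled myosin IIA peptide | also added = labelled myosin peptide probe, 5 nM | incubation = 5 min between mix addition and reading | control set = DMSO and TFP controls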
RAD54 branch: blocks human RAD54 Holliday junction branch migration | Q92698 | FAM/BHQ fluorescence | inhibition, % at 10.4 µM | 0.14% of 360,000 active;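 active = mean normalized replicate activity at least 40 and at least half of replicates scoring 40 or more; inconclusive = only one of the two criteria met; inactive = mean below 40 and under half of replicates reaching 40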;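 also: 0% = median of neutral control wells and 100% = median of positive control wells; inhibitors cause a drop in the FAM fluorescence signal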
RAD52 inh: RAD52 (human) annealing inhibition; P43351; 0.46% of 360,000 active; recombinant RAD52 DNA annealing, FRET fluorescence; inhibition, % at 18.7 µM;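 active = every replicate showing at least 50% inhibition; inconclusive = mean inhibition at least 50% but not in every replicate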
MLL AF4-AF9 inh: inhibitors of human MLL-AF4/AF9 interaction | P42568 | AlphaScreen, biotin-AF4 peptide binding to FLAG-AF9 | inhibition, % at 10 µM | 0.47% of 350,000 active | AID 651704;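 active = every replicate reaching a set inhibition limit, whatever the replicate mean, cut at about 25% in these data; inconclusive = mean inhibition reaches that limit but some replicates miss it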;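 also: 0% = plate neutral control median and 100% = total signal loss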
Target sequence (P42568 whole entry, looked up): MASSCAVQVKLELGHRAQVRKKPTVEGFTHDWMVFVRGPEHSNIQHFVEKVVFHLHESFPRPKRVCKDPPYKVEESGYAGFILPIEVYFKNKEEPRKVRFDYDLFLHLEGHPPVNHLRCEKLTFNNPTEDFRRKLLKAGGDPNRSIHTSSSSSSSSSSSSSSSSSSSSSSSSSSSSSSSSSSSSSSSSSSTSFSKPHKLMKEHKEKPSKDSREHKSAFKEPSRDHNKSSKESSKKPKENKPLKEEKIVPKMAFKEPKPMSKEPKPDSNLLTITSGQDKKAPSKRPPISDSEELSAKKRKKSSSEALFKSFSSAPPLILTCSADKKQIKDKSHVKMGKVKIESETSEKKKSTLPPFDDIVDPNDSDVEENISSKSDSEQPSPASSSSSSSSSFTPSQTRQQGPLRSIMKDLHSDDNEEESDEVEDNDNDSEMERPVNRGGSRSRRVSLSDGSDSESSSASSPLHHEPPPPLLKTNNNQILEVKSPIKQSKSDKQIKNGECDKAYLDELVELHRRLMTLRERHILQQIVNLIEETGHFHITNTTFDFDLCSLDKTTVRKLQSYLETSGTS
dFosB activator: mouse delta FosB homodimer activation; P13346; purified delta FosB, TAMRA-CDK5 oligo fluorescence polarization; percent of positive-control signal above neutral wells; activation, % at 25 µM; 0.99% of 340,000 active;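 active = mean activation above about 17%, with every replicate also reaching it, limit read from the data, passing the limit was not always enough; inconclusive = only one of the two conditions met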
RAD52 DNA ctr: DNA binding artifact in RAD52 counter-screen | shares compounds with RAD52 inh | Salmon sperm DNA/acridine orange FP displacement | AC50, µM | 8% of 1,000 active;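 active = fitted half-maximal concentration for signal loss at or below twice the highest dose tested, in every separate run, actives reach about 64 µM in these data; inconclusive = runs disagree, or flat partial signal loss, or poor fit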
Active calls of the source: *; ! = a repeat was not active. An excerpt weighted towards active compounds, which were near 1.5% of everything screened.

Results for COc1cccc2c3cccc(OC)c3c3[nH]cnc3c12 ?
S100A4 MyoIIA: -2; RAD52 inh: 86*; MLL AF4-AF9 inh: 0; dFosB activator: -95; RAD52 DNA ctr: inactive

What do the screens show for `COCCN1CCn2c(nc3cc(Nc4nnc(C)c5ccccc45)ccc32)C1`?
S100A4 MyoIIA: -3; RAD52 inh: 72*; MLL AF4-AF9 inh: 0; dFosB activator: 10; RAD52 DNA ctr: inactive

Results for CCN(CC)CCNC(=O)c1cc(-c2ccco2)nc2ccccc12 ?
S100A4 MyoIIA: 2; RAD52 inh: 78*; MLL AF4-AF9 inh: 6; dFosB activator: -16; RAD52 DNA ctr: inactive

How did CCOc1ccc(C(C(=O)NC2CCCC2)N(C(=O)c2snc(C(N)=O)c2N)c2cccc(O)c2)cc1 (stereo unspecified) do in these assays?
S100A4 MyoIIA: -7; RAD54 branch: -8; RAD52 inh: -11; MLL AF4-AF9 inh: 2; dFosB activator: -11

What do the screens show for `OCCN1CCN(CC(O)COc2ccc(C34CC5CC(CC(C5)C3)C4)cc2)CC1` (stereo unspecified)?
S100A4 MyoIIA: -2; RAD52 inh: 57*; MLL AF4-AF9 inh: 21; dFosB activator: 4; RAD52 DNA ctr: inactive

How did NC(=NCc1ccc2c(c1)OCO2)NC(=O)c1ccccc1 do in these assays?
S100A4 MyoIIA: 0; RAD52 inh: 51*; MLL AF4-AF9 inh: 3; dFosB activator: -11; RAD52 DNA ctr: inactive

Results for C[C@H](CO)N1C[C@H](C)[C@H](CN(C)C)Oc2cc(C#CC(C)(C)O)ccc2S1(=O)=O ?
S100A4 MyoIIA: 8; RAD54 branch: -1; RAD52 inh: 3; MLL AF4-AF9 inh: -1

Results for CN(C)CCCNC(=O)C[C@H]1CC[C@@H]2[C@H](COC[C@H](O)CN2CC2CCCCC2)O1 ?
S100A4 MyoIIA: 7; RAD52 inh: 12; MLL AF4-AF9 inh: -13

What do the screens show for `Nc1ccc(CCn2ccnc2)cc1`?
S100A4 MyoIIA: -1; RAD54 branch: 4; RAD52 inh: 51*; MLL AF4-AF9 inh: 11; dFosB activator: 4; RAD52 DNA ctr: inactive

How did Cc1cccc(CN2C(=O)/C(=C\c3ccc(C(=O)NCCCN4CCN(C)CC4)cc3)Oc3ccccc32)c1 do in these assays?
S100A4 MyoIIA: 0; RAD54 branch: 9; RAD52 inh: 30; MLL AF4-AF9 inh: 3; dFosB activator: -457

Results for Cc1ccc(CN2CC(=O)N3[C@@H](CO)[C@H](c4ccc(-c5cccnc5)cc4)[C@@H]3C2)cc1 ?
S100A4 MyoIIA: -2; RAD52 inh: -1; MLL AF4-AF9 inh: 0

How did CCN(CC)CCNc1ccc(CO)c2oc3cc(Cl)ccc3c(=O)c12 do in these assays?
S100A4 MyoIIA: -1; RAD54 branch: 105*; RAD52 inh: 57*; MLL AF4-AF9 inh: 9; RAD52 DNA ctr: inactive

What do the screens show for `Cc1ccc(-c2csc(NC(=O)C[n+]3cc(-c4ccccc4)n4c3CCC4)n2)cc1`?
S100A4 MyoIIA: -3; RAD54 branch: 11; RAD52 inh: 50*; MLL AF4-AF9 inh: 17; RAD52 DNA ctr: inactive

Results for C[C@@H]1CN([C@H](C)CO)C(=O)c2cc(NC(=O)Nc3ccccc3)ccc2O[C@@H](C)CCCCO[C@@H]1CN(C)Cc1ccc(C(=O)O)cc1 ?
S100A4 MyoIIA: 5; RAD54 branch: 7; RAD52 inh: 7; MLL AF4-AF9 inh: -7

What do the screens show for `OC1CC2CCC(C1)N2CCCN1c2ccccc2Sc2ccc(Cl)cc21` (stereo unspecified)?
S100A4 MyoIIA: 1; RAD54 branch: 18; RAD52 inh: 91*; MLL AF4-AF9 inh: 19; dFosB activator: 15; RAD52 DNA ctr: inactive

Results for C[C@@H]1CN([C@@H](C)CO)C(=O)c2cccc(NC(=O)Nc3cccc4ccccc34)c2O[C@H]1CN(C)S(C)(=O)=O ?
S100A4 MyoIIA: 10; RAD54 branch: -5; RAD52 inh: 5; MLL AF4-AF9 inh: 3

Results for C[C@@H]1ON(C)[C@H]2C[C@H]3c4cc(-c5cc6ccccc6o5)ccc4CCN3C[C@@H]12 ?
S100A4 MyoIIA: -12; RAD52 inh: 68*; RAD52 DNA ctr: inactive

What do the screens show for `NCC12CC3CC(C1)CC(c1ccc(Br)cc1)(C3)C2`?
S100A4 MyoIIA: 56; RAD54 branch: 9; RAD52 inh: 57*; MLL AF4-AF9 inh: 8; dFosB activator: -3; RAD52 DNA ctr: inactive

Results for Cc1ccccc1OCc1nc(-c2ccc(NC(=O)c3ccco3)cc2)no1 ?
RAD54 branch: -7; dFosB activator: 3

Results for O=C1c2cccc(NCCCNCCO)c2C(=O)c2cccc(NCCCNCCO)c21 ?
S100A4 MyoIIA: -32; RAD52 inh: 91*; MLL AF4-AF9 inh: 32*; dFosB activator: inconclusive; RAD52 DNA ctr: 1.5µM*

How did COc1cccc(S(=O)(=O)NCC(=O)N2CCCCCC2)c1 do in these assays?
S100A4 MyoIIA: 3; RAD54 branch: -1; RAD52 inh: 108*; MLL AF4-AF9 inh: -4; dFosB activator: 4; RAD52 DNA ctr: inactive

How did CC(C)C[C@@H]1CN=C(N)N1C[C@@H]1CCCN1C[C@@H](C(C)C)N1C[C@@H](Cc2ccccc2)N(CCc2ccc(Cl)c(Cl)c2)C1=N do in these assays?
S100A4 MyoIIA: -3; RAD54 branch: 10; RAD52 inh: 51*; MLL AF4-AF9 inh: 22; dFosB activator: 10; RAD52 DNA ctr: inactive

What do the screens show for `Cc1ccccc1S(=O)(=O)N[C@@H]1CC[C@H](CCNS(=O)(=O)c2cccc(F)c2)O[C@H]1CO`?
S100A4 MyoIIA: 0; RAD54 branch: 7; RAD52 inh: -9; MLL AF4-AF9 inh: -3

What do the screens show for `COc1ccc(-c2c(-c3ccccc3)c(C(=O)C(=O)NCCCN(C)C)n3ccc4cc(OC)c(OC)cc4c23)cc1OC`?
S100A4 MyoIIA: -8; RAD54 branch: 81*; RAD52 inh: 94*; MLL AF4-AF9 inh: 38*; dFosB activator: 7; RAD52 DNA ctr: inactive

How did COc1ccc(S(=O)(=O)Nc2ccc3c(c2)C(=O)N([C@@H](C)CO)C[C@@H](C)[C@H](CN(C)S(=O)(=O)c2ccc(C)cc2)OCCCC[C@H](C)O3)cc1 do in these assays?
S100A4 MyoIIA: -5; RAD54 branch: 6; RAD52 inh: -14; MLL AF4-AF9 inh: -4

What do the screens show for `COc1cc(C(=O)N2CCC(N3CCN(C)CC3)CC2)ccc1Nc1ncc2c(n1)N(C)c1ccccc1C(=O)N2C`?
S100A4 MyoIIA: 0; RAD52 inh: 77*; MLL AF4-AF9 inh: 17; RAD52 DNA ctr: inactive

How did CCOC(=O)c1cnc2c(ccc3ccccc32)c1NCCN(C)C do in these assays?
S100A4 MyoIIA: -13; RAD54 branch: 80*; RAD52 inh: 79*; MLL AF4-AF9 inh: 2; dFosB activator: -27; RAD52 DNA ctr: inactive
